Results on 4 molecules are retold here after ChEMBL document CHEMBL1152519, “Synthesis, structural activity-relationships, and biological evaluation of novel amide-based allosteric binding site antagonists in NR1A/NR2B N-methyl-D-aspartate receptors” (Bioorg Med Chem, 2009).

Each structure is given as a SMILES string. pIC50, pKi: −log10 of the molar value.

Series [1] has as its target Ionotropic glutamate receptor NMDA 1/2D (Rattus norvegicus) (UniProt P35439+Q62645). The experiment in a line: Antagonist activity at rat recombinant NR1/NR2D receptor expressed in Xenopus laevis oocytes assessed as inhibition of glutamate/glycine-induced current at 3 uM by two electrode voltage clamp method relative to control. It counts as functional, cell-based. The settings on record: Oocyte. In short, it runs like this: (§1)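 Xenopus oocytes injected with NR1-1a (3–5 ng) plus NR2A, 2B, 2C or 2D cRNA (7–10 ng), kept at 15 °C. Voltage clamp at −40 mV. Responses to 50 μM glutamate + 30 μM glycine with 3 μM compound, as % of response without compound. NR2A oocytes pre-loaded with 50 μM BAPTA-AM. Mean ± SEM, 4–10 oocytes; paired t-test.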

In series [2] the target is Glutamate NMDA receptor; Grin1/Grin2b (Rattus norvegicus) (UniProt P35439+Q00960). Nature of the series: Antagonist activity at rat recombinant NR1/NR2B receptor expressed in Xenopus laevis oocytes assessed as inhibition of glutamate/glycine-induced current at 3 uM by two electrode voltage clamp method relative to control. Type of series: functional, cell-based. The conditions noted are these: Oocyte. An outline of the steps: as §1
For orientation: Two-electrode voltage clamp holds a large cell at a set potential and records current.

Series [3] concerns the target Adrenergic receptor alpha-1 (Rattus norvegicus) (UniProt P15823+P23944+P43140). The experiment in a line: Displacement of [3H]prazosin from alpha1 adrenergic receptor in Wistar rat brain membrane at 3 uM. Type of series: cell membranes. In short, it runs like this:
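Wistar rat brain membranes. Percent displacement of 0.25 nM [3H]prazosin by 3 μM compound, run in duplicate.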
(Displacement assays read how much labelled ligand stays bound in the presence of the test substance.)

Series [4] has as its target Glutamate NMDA receptor; Grin1/Grin2c (Rattus norvegicus) (UniProt P35439+Q00961). The experiment in a line: Antagonist activity at rat recombinant NR1/NR2C receptor expressed in Xenopus laevis oocytes assessed as inhibition of glutamate/glycine-induced current at 3 uM by two electrode voltage clamp method relative to control. The settings on record: Oocyte. It counts as functional, cell-based. In short, it runs like this:
as §1

In series [5] the target is Glutamate receptor ionotropic, kainate 2 (Rattus norvegicus) (UniProt P42260). The experiment in a line: Antagonist activity at rat recombinant GluR6 expressed in Xenopus laevis oocytes assessed as inhibition of concanavalin A/glutamate-induced current at 3 uM by two electrode voltage clamp method relative to control. It counts as functional, cell-based. The conditions noted are these: Oocyte. In short, it runs like this: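 Oocytes expressing homomeric GluR6 (5–10 ng cRNA) pretreated 5 min with 10 μM concanavalin-A. Currents evoked by 100 μM glutamate at −40 mV, with or without 3 μM compound, and given as percent of control. Mean ± SEM of 4–10 oocytes; paired t-test.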

The target in series [6] is Voltage-gated inwardly rectifying potassium channel KCNH2 (Homo sapiens, UniProt Q12809). The experiment in a line: Displacement of [3H]astemizole from human recombinant ERG expressed in HEK293 cells. Type of series: cell-based.
Series [7] addresses Glutamate NMDA receptor; Grin1/Grin2a (Rattus norvegicus) (UniProt P35439+Q00959). The experiment in a line: Antagonist activity at rat recombinant NR1/NR2A receptor expressed in Xenopus laevis oocytes assessed as inhibition of glutamate/glycine-induced current at 3 uM by two electrode voltage clamp method relative to control. Type of series: functional, cell-based. The conditions noted are these: Oocyte. In short, it runs like this: as §1

Series [8] addresses T1, hERG (KCNH2) (Homo sapiens, UniProt Q12809). Nature of the series: Displacement of [3H]astemizole from human recombinant ERG expressed in HEK293 cells at 3 uM. It counts as cell-based. The conditions noted are these: HEK293 cells expressing human recombinant ERG, probe [3H]astemizole, read-out: Activity. An outline of the steps: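 Membranes from HEK293 cells expressing human hERG. Ligand 1.5 nM [3H]-astemizole; displacement at a single test-compound concentration, run in duplicate.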

The target in series [9] is Glutamate receptor 1 (Rattus norvegicus) (UniProt P19490). Nature of the series: Antagonist activity at rat recombinant GluR1 expressed in Xenopus laevis oocytes assessed as inhibition of glutamate-induced current at 3 uM by two electrode voltage clamp method relative to control. It counts as functional, cell-based. The conditions noted are these: Oocyte. In short, it runs like this:
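GluR1 homomers expressed from 5–10 ng cRNA in Xenopus oocytes. Clamped at −40 mV. Currents evoked by 100 μM glutamate with 3 μM compound, expressed as % of control without compound. Mean ± SEM, 4–10 oocytes; paired t-test.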

The target in series [10] is Glutamate NMDA receptor; GRIN1/GRIN2B (Homo sapiens, UniProt Q05586+Q13224). Nature of the series: Antagonist activity at human recombinant NR1/NR2B receptor expressed in frog oocytes assessed as inhibition of glutamate/glycine-induced current by two electrode voltage clamp method. It counts as functional, cell-based, Oocyte. An outline of the steps: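 Human NR1/NR2B cRNA injected into Xenopus oocytes. Two-electrode voltage clamp at −40 mV, 23 °C, 2–7 d after injection. Glutamate/glycine (50–100 μM/30 μM) applied, then with 5–8 compound concentrations. Bath contains 10 μM EDTA; leak-corrected.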

Series [11] has as its system MDCK. The experiment in a line: Efflux ratio of permeability from basolateral to apical over apical to basolateral side in MDR1-expressing MDCK cells at 5 uM after 2 hrs by LC-MS/MS analysis. Type of series: ADME, cell-based, Canis lupus familiaris. The settings on record: dog.
In series [12] the target is Glutamate receptor ionotropic, NMDA 2B (Rattus norvegicus, UniProt Q00960). Nature of the series: Displacement of [3H]ifenprodil form NR2B receptor in Wistar rat cerebral cortex membrane. It counts as tissue-based.
Series [13] deals with MDCK. The experiment in a line: Apparent permeability from apical to basolateral side of MDR1-expressing MDCK cells at 5 uM after 2 hrs by LC-MS/MS analysis. Type of series: ADME, cell-based, Canis lupus familiaris. The conditions noted are these: dog. An outline of the steps: (§2)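 MDR1-MDCK monolayers grown 7–11 days on Transwells. Compound at 5 μM in HBSS pH 7.4 (final DMSO ≤1%) added apically (A–B) or basally (B–A). Incubated 2 h at 37 °C; both compartments quantified by LC–MS/MS against a >4-point calibration. Papp given in ×10−6 cm/s; efflux ratio = B–A/A–B. Duplicates.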

The test system of series [14] is MDCK. Nature of the series: Apparent permeability from basolateral to apical side of MDR1-expressing MDCK cells at 5 uM after 2 hrs by LC-MS/MS analysis. Type of series: ADME, cell-based, Canis lupus familiaris. The settings on record: dog. An outline of the steps:
as §2

For series [15], the target named is T1, hERG (KCNH2). The experiment in a line: Displacement of [3H]astemizole from human recombinant ERG expressed in HEK293 cells at 10 uM. It counts as cell-based. The conditions noted are these: HEK293 cells expressing human recombinant ERG, probe [3H]astemizole, read-out: Activity.
Series [16] is described as follows: Selectivity ratio of IC50 for mouse NR1/NR2B receptor D101A mutant to IC50 for wild type rat NR1/NR2B receptor.

By pKi is commonly meant −log10 of the Ki, conventionally taken in molar units. One may read the pIC50 as the IC50 on a negative log10 scale, so that one unit is a factor of ten. The term Papp denotes a coefficient for how fast a substance crosses the barrier.

Chain of Glutamate receptor 1 (Rattus norvegicus) (P19490 whole entry): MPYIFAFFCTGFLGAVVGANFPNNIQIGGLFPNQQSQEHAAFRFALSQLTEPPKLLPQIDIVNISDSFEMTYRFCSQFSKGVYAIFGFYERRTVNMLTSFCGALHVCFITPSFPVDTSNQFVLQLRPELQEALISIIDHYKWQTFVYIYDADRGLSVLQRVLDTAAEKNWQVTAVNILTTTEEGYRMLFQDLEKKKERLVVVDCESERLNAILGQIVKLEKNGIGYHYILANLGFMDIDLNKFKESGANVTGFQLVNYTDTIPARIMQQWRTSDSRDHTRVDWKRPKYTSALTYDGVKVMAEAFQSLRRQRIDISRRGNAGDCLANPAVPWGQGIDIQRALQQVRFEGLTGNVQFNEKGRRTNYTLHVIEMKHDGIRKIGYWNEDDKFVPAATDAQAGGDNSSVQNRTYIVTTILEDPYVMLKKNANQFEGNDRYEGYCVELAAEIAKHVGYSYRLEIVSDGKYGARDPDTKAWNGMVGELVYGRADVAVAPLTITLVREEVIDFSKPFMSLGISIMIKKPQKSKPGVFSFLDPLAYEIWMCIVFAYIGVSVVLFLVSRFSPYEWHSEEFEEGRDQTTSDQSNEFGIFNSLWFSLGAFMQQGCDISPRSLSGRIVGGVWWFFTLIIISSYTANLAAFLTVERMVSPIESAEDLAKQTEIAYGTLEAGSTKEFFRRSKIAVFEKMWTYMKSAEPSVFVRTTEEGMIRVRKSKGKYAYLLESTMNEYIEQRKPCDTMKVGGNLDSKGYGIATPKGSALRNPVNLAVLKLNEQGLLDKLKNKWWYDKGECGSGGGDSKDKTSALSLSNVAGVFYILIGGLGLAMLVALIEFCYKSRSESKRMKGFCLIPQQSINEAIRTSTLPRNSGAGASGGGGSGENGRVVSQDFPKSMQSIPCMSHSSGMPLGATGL
Chain of Glutamate NMDA receptor; GRIN1/GRIN2B (Q13224 whole entry, other chains not shown): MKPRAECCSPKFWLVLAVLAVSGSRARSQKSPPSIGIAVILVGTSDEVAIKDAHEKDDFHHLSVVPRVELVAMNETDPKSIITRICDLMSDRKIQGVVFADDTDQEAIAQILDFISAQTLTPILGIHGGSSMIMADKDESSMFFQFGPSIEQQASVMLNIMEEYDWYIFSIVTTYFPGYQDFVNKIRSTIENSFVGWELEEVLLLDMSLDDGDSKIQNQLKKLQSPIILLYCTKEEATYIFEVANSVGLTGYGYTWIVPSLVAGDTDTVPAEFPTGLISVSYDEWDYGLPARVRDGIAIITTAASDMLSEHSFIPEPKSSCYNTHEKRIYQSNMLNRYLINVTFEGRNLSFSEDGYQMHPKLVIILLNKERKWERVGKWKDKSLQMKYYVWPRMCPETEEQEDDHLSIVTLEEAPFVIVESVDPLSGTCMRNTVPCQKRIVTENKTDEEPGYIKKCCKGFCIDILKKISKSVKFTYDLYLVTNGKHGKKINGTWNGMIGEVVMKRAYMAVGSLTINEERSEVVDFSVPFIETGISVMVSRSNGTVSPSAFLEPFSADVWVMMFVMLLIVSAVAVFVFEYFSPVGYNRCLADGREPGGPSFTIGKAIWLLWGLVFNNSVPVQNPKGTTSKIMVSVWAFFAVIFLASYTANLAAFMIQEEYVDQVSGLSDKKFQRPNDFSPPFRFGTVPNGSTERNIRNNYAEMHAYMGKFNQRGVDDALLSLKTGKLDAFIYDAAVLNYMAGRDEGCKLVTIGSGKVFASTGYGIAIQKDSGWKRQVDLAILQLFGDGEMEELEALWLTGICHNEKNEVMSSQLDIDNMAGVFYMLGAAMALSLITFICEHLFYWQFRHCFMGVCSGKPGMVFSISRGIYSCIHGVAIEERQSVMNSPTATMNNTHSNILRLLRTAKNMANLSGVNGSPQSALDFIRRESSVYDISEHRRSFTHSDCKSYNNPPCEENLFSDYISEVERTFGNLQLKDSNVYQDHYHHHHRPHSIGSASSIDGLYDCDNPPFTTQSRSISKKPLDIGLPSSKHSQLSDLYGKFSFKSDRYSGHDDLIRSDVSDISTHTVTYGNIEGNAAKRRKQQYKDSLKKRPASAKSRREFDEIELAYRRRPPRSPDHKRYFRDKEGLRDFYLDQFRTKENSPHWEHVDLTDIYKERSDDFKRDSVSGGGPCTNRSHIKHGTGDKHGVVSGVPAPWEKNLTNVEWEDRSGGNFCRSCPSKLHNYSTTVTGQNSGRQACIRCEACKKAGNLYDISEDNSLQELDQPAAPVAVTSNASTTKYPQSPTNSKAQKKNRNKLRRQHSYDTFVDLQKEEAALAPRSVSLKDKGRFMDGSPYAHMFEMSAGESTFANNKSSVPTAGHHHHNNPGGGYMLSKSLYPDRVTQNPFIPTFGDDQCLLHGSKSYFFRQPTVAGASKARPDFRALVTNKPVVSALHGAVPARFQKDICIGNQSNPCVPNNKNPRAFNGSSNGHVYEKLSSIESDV
Chain of Glutamate receptor ionotropic, kainate 2 (Rattus norvegicus) (P42260 whole entry): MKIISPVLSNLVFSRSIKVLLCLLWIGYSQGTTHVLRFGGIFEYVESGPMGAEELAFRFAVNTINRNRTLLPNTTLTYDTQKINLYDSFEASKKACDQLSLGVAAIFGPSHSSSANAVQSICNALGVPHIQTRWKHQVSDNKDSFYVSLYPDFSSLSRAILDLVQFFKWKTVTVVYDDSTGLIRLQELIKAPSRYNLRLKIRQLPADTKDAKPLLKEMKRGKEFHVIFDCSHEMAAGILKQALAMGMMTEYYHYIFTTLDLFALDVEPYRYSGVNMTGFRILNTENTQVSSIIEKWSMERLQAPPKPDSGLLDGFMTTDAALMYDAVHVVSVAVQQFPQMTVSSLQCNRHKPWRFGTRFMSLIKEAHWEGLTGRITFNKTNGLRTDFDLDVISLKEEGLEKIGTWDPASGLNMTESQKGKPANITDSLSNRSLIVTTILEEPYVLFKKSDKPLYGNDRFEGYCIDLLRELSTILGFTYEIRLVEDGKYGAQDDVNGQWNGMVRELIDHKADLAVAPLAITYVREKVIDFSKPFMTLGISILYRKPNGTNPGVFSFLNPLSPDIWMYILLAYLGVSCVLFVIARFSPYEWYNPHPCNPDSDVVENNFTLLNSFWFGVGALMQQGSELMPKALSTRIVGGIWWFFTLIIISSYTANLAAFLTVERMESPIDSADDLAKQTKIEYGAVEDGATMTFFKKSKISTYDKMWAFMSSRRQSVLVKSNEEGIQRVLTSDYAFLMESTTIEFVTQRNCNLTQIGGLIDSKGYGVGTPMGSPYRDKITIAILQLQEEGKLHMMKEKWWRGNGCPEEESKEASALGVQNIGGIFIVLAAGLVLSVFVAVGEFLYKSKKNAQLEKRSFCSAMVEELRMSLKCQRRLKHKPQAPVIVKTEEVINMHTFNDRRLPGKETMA
T1 sequence (Q12809 whole entry): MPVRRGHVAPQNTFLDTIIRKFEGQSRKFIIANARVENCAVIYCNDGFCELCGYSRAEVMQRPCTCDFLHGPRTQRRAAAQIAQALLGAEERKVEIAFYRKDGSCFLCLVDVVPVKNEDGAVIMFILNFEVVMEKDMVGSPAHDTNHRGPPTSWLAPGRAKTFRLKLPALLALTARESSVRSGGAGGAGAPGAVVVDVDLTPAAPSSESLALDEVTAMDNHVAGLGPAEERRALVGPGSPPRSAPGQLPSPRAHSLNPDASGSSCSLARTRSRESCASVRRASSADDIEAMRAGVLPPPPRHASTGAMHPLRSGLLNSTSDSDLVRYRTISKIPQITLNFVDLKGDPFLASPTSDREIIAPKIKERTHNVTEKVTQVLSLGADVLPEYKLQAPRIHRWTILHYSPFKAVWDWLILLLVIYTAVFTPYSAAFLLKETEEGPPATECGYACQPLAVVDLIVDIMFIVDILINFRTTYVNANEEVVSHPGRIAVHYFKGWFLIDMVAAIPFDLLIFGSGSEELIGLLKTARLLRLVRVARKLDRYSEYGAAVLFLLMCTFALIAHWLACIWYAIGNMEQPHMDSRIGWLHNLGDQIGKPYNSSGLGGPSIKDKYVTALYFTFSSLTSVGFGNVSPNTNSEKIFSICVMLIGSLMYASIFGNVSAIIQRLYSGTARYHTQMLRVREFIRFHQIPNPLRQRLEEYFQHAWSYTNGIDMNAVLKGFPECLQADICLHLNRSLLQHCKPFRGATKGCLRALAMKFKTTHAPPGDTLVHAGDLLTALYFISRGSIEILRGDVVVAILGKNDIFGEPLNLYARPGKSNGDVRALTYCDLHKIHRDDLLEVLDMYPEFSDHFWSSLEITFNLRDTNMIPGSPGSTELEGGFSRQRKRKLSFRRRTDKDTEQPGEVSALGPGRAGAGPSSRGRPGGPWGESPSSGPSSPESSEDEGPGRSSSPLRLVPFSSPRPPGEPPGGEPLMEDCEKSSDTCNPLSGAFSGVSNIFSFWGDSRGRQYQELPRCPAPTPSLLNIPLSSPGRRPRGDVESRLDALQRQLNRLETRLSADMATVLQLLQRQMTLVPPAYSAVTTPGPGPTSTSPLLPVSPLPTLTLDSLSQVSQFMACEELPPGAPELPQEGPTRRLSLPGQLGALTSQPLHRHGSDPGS

Consider `CS(=O)(=O)Nc1ccc(CCC(=O)NC/C=C/c2ccc(Cl)c(Cl)c2)cc1`, for which the % response stood at 88% in [1]; 18% in series [2]; 95% in series [4]; 100% in series [5]; 99% in [7]; 104% in [9]. In series [3], this molecule registered an Activity of 16%. Also, the negative logarithm of the Ki (pKi) in series [6] was 5.52. Further, the inhibition at 3 µM at hERG (KCNH2) [8] was 47%. Also, the pIC50 in series [10] is 7.30.
On to `CS(=O)(=O)Nc1ccc(OCCN2CCN(c3ccc(Cl)c(Cl)c3)C2=O)cc1`, for which the % response in series [1] was determined as 98%; in series [2], 20%; in [4] it was 98%; in series [5], 103%; in series [7], 105%; in [9], 98%. In addition, the Activity in [3] was determined as 23%. Moreover, the Ratio in the series on MDCK [11] was determined as 3.1. Besides, the pKi in series [12] was 6.52. The Papp with MDCK [13] came out at 129 nm/s; with MDCK [14], 402 nm/s. For the same molecule, the negative-log IC50 (pIC50) in series [10] is 6.14. The inhibition at 10 µM at hERG (KCNH2) [15] was 71%.
Take `CS(=O)(=O)Nc1ccc(OCC(=O)N2CCN(c3ccc(Cl)c(Cl)c3)CC2)cc1`: the % response came out at 106% in series [1]; 18% in series [2]; 94% in [4]; 101% in series [5]; 89% in [7]; 101% in series [9]. Further, the Activity in series [3] is 90%. For the same molecule, the pKi in series [12] was 6.09. Further, the Papp is 47.6 nm/s in the series on MDCK [13] and 424 nm/s in the series with MDCK [14]. Moreover, the pIC50 in series [10] was 6.78. Moreover, the inhibition at 10 µM at hERG (KCNH2) [15] is 93%.
As for `CS(=O)(=O)Nc1ccc(CCC(=O)NNC(=O)Nc2ccc(Cl)c(Cl)c2)cc1`, the % response came to 91% in series [1]; 6% in series [2]; 96% in series [4]; 99% in [5]; 101% in [7]; 100% in series [9]. The molecule also returned an Activity in [3] of 5%. The pIC50 in series [10] was 7.55. In addition, the inhibition at 10 µM at hERG (KCNH2) [15] worked out at 3%. The Ratio IC50 in [16] was 51.
